Measurements of several laboratories.
Protocols differ between the studies behind these lines.
Target: 5'-AMP-activated protein kinase catalytic subunit alpha-2 (PRKAA2, Homo sapiens, UniProt P54646)

For `N[C@@H]1CCN(c2nccc(-c3cnn4ncccc34)n2)C1`, the remaining binding was 98% (binding; 1 µM).
`Cc1c[nH]c2nccc(Oc3c(F)cc(Nc4cc(Cl)nc(N)n4)cc3F)c12` has a remaining binding of 89% (cell-free assay, competition with immobilised ligand; 0.1 µM).
`O=C(c1ccc(Nc2ncc(Cl)c(-c3cc4ccccc4s3)n2)cc1)N1CCC(N2CCCC2)CC1` has a remaining binding of 4% (binding, competition with immobilised ligand; 1 µM).
`Cc1c(NC(=O)c2cc(C(N)=O)nc3cc(F)ccc23)c(C(F)(F)F)nn1Cc1ccc(C(C)(C)C)cc1` gave a remaining binding of 100% (cell-free assay, competition with immobilised ligand; 1 µM).
For `CN(C)c1nccc(-c2cnc3ncccn23)n1`, the remaining binding was 80% (binding; 1 µM).
With `O=C(NS(=O)(=O)c1ccc(NCC2CCOCC2)c([N+](=O)[O-])c1)c1ccc(N2CCN(Cc3ccc(C(F)(F)F)cc3-c3ccc(Cl)cc3)CC2)cc1Oc1cnc2[nH]ccc2c1` the remaining binding was 100% (cell-free assay, competition with immobilised ligand; 1 µM).
`O=C(c1ccc(Nc2nccc(-c3cc4ccccc4s3)n2)cc1)N1CCC(N2CCCC2)CC1` gave a remaining binding of 31% (binding, competition with immobilised ligand; 1 µM).
With `CN(C)c1ncc(F)c(-c2cnn3ncccc23)n1` the remaining binding was 100% (binding; 1 µM).
`C[C@H](c1ccc(F)cc1)N(Cc1cccc(C(=O)O)c1)C(=O)c1cnc2ccccc2c1` has a remaining binding of 100% (cell-free assay, competition with immobilised ligand; 1 µM).
`CN(CCCC(F)(F)F)c1nccc(-c2cnn3ncccc23)n1` gave a remaining binding of 100% (binding; 1 µM).
For `O=C(c1ccc(Nc2ncc(Cl)c(-c3ccc(Cl)s3)n2)cc1)N1CCC(N2CCCC2)CC1`, the remaining binding was 8.2% (binding, competition with immobilised ligand; 1 µM).
The remaining binding of `c1cnn2ncc(-c3ccnc(N4CCC45COC5)n3)c2c1` is reported as 91% (binding; 1 µM).
For `COc1cnc(Nc2cccc(S(N)(=O)=O)c2)nc1N1CCN(c2ccccc2)CC1`, the remaining binding was 100% (binding, competition with immobilised ligand; 1 µM).
The remaining binding of `Cc1c(NC(=O)c2cc(C(N)=O)nc3cc(F)ccc23)c(C(F)(F)F)nn1Cc1ccc(C#N)cc1` is reported as 100% (cell-free assay, competition with immobilised ligand; 1 µM).
The remaining binding of `c1cncc(-c2cccc(Nc3nccc(NC4CCCCC4)n3)c2)c1` is reported as 23% (binding, competition with immobilised ligand; 10 µM).
The remaining binding of `C[C@@H](c1ccc(-n2cnc3c(N)ncnc32)cc1)N1CCc2nn(C)c(Cc3ccccc3)c2C1=O` is reported as 100% (binding, competition with immobilised ligand; 0.1 µM).
`C=CC(=O)N1CCC(C(=O)NCC(=O)N2CCN(c3nc(-c4cnc(N)nc4C(F)F)nc(N4CCOCC4)n3)CC2)CC1` gave a remaining binding of 100% (binding, competition with immobilised ligand; 1 µM).
`O=C(Nc1c[nH]nc1C(=O)NC1CCNCC1)c1cc(F)cc(F)c1` gave a remaining binding of 100% (binding, competition with immobilised ligand; 1 µM).
With `CC(=O)c1c(NS(C)(=O)=O)c2cc(-c3ccc(Cl)cc3)c(-c3ccc(Cl)cc3Cl)nc2n(C)c1=O` the remaining binding was 85% (cell-free assay, competition with immobilised ligand; 1 µM).
The remaining binding of `FC(F)(F)Oc1cccc(-c2cnc3ccc(-c4ccncc4)nn23)c1` is reported as 80% (cell-free assay, competition with immobilised ligand; 5 µM).
With `Cc1nc(N2CC[C@@H](O)C2)ncc1-c1cc(C(F)(F)F)cc2[nH]ncc12` the remaining binding was 100% (cell-free assay, competition with immobilised ligand; 1 µM).
`C[C@@H]1CCN(c2nccc(-c3cnn4ncccc34)n2)C1` gave a remaining binding of 74% (binding; 1 µM).
